PDI turbidity: inhibitors of human protein disulfide isomerase; hit rate 0.052% among 350,000; P07237; PDI insulin aggregation turbidity, A650, 90 min; inhibition, % at 10 µM; AID 588391;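 active = mean inhibition across replicates of 30% or more, whatever share of single replicates reach that level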
SIRT5 block: inhibitors of human sirtuin-5 desuccinylase | Purified SirT5, succinyl-peptide AMC, trypsin-coupled fluorescence | inhibition, % at 15 µM | hit rate 1.1% among 330,000 | AID 652115; in the data active = inhibition above about 15%
FN deposition inh: fibronectin deposition inhibition | inhibition, % at 12.6 µM | AH1F fibroblasts, Alexa488-fibronectin deposition fluorescence, overnight | hit rate 0.086% among 350,000;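 active = mean inhibition across replicates of 30% or more, regardless of how many single replicates reach that level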;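 also: positive control wells lacked labelled fibronectin entirely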
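Assay system: AH1F fibroblasts / Quantity: 10000 cells per well / Medium: DMEM plus 2% serum, read in PBS / Reagent: labelled fibronectin 24 nM / Dosing: single dose, pinned / Times: 1 h cell attachment, overnight exposure to compound and label / Signal: fluorescence, ex 485 nm, em 525 nm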
ERp5 inh: inhibitors of human ERp5; Q15084; ERp5 insulin aggregation, absorbance 650 nm, 90 min; inhibition, % at 9.99 µM; hit rate 0.05% among 350,000;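 active = mean replicate inhibition above about 25%, with every replicate also reaching it, limit read from the data, passing the limit was not always enough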
Target sequence (Q15084 whole entry, looked up): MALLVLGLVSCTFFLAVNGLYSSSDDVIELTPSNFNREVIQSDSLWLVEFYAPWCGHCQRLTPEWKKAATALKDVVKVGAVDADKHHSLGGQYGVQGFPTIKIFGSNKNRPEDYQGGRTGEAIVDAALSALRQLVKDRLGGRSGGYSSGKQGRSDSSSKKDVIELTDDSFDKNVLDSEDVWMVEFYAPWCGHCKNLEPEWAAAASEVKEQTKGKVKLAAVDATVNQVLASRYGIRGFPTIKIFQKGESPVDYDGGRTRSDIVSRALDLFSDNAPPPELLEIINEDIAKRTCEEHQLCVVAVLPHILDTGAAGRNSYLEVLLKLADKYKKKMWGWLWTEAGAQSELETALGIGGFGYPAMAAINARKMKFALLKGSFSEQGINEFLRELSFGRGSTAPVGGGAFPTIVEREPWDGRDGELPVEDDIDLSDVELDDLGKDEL
AF4-AF9 inh: blocks AF4 peptide binding to human AF9; hit rate 0.47% among 350,000; AlphaScreen, biotin-AF4 peptide binding to FLAG-AF9; inhibition, % at 10 µM;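 active = every replicate reaching a set inhibition limit, whatever the replicate mean, cut at about 25% in these data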;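 also: 0% = plate neutral control median and 100% = total signal loss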
Active calls of the source: *; ? = inconclusive; · = no result given; ! = not active in a repeat. The list is not random: actives were taken first. Their share in the collection is about 1.3%.

SMILES	PDI turbidity	SIRT5 block	FN deposition inh	ERp5 inh	AF4-AF9 inh
COC(=O)CC1OCC=C2CN3CCC45C6=CC(=O)C(=O)C([N+](=O)[O-])=C6NC4C1C2CC35 (stereo unspecified)	85*	6	14	19	5
COc1ccc(NC(=O)c2cc([N+](=O)[O-])ccc2N2CCCC2)cc1S(N)(=O)=O	4	5	14	8	14
Cc1nc(N/N=C/c2cccc(F)c2)cc(N2CCOCC2)n1	22	-3	10	1	-5
CCOC(=O)c1c(-c2ccccc2)csc1NC(=O)CCN1C(=O)c2ccccc2C1=O	-2	-10	0	1	-1
CCCn1c(SCC(=O)Nc2nc(-c3ccc(OC)cc3)cs2)nc2c1c(=O)n(C)c(=O)n2C	5	·	-8	·	·
O=C(c1cccc(F)c1)N1CCCCN2[C@H](C1)[C@H](c1ccc(-c3ccccc3)cc1)[C@@H]2CO	·	1	·	28*	-4
O=C(NC[C@@H]1[C@@H](c2ccccc2)[C@H](CO)N1C(=O)Cc1ccncc1)C1CCC1	·	2	-1	-4	-4
Cc1c(-n2cc(C(=O)c3cc(Br)ccc3O)cc(C#N)c2=O)c(=O)n(-c2ccccc2)n1C	35*	·	2	·	·
C[C@@H]1CN([C@H](C)CO)C(=O)c2cccc(NC(=O)C3CCOCC3)c2O[C@H]1CN(C)CC1CCCCC1	·	2	4	4	0
COCCCN(C(=O)c1ccc2ccccc2n1)c1c(N)n(Cc2ccccc2)c(=O)[nH]c1=O	8	1	37*	0	-1
Cn1c(=O)c2c(nc(NCc3ccc4c(c3)OCO4)n2Cc2ccccc2F)n(C)c1=O	-5	·	·	·	·
CC1=NOC(=O)/C1=C\c1ccc(-c2ccc(Cl)c(C(=O)O)c2)o1	9	22*	1	1	-4
Cc1ccc(S(=O)(=O)Nc2ccc3c(c2)CC(=O)N([C@@H](C)CO)C[C@@H](C)[C@H](CN(C)Cc2ccc(Oc4ccccc4)cc2)O3)cc1	·	22*	·	-6	1
COc1ccc2c3c(n(C)c2c1)[C@@H](CO)N(Cc1ccccc1OC)CC31CCN(C)CC1	·	·	·	3	26*
O=c1c(Oc2ccccc2)coc2cc(O)cc(O)c12	·	9	·	9	-2
O=C(NCC[C@@H]1CC[C@@H](NS(=O)(=O)c2ccc(Cl)cc2)[C@@H](CO)O1)Nc1ccc(F)cc1	·	7	-8	0	15
O=c1[nH][nH]c2c([N+](=O)[O-])ccc(F)c12	·	·	6	4	1
O=[N+]([O-])c1ccc2[nH]c(O)c(N=Nc3ccc(F)cc3)c2c1	-17	-1	1	0	0
CCOC(=O)c1ccc(NC(=O)c2ccco2)cc1	7	17*	-3	3	3
CCN1[C@@H]2c3ccc(-c4ccccc4)c(=O)n3C[C@@H]2[C@@H](CO)[C@@H]1C(=O)NCc1ccccc1	·	22*	·	-1	2
O=C(Nc1cccc(-c2nc3ccccc3s2)c1)c1cc(-n2cnnc2)ccc1Cl	-1	·	·	·	·
COc1ccc(CN(C)C[C@@H]2Oc3c(NC(=O)c4ccc(-c5nccs5)cc4)cccc3C(=O)N([C@@H](C)CO)C[C@H]2C)cc1	·	8	·	1	6
N#C[C@H]1[C@H](c2ccccc2-c2ccccc2F)[C@@H](CO)N1C(=O)Cc1ccccc1	·	18*	5	-12	-1
Cc1cc(C)c(NC(=O)CNC(=O)CNC(=O)C2CCCCC2)c(C)c1	0	-11	3	-1	-2
C/C=C/c1ccc([C@@H]2[C@@H](CO)N(C(C)=O)[C@H]2CN(C(=O)COC)C(C)C)cc1	·	34*	5	5	1
SMILES	PDI turbidity	SIRT5 block	FN deposition inh	ERp5 inh	AF4-AF9 inh
C[C@@H]1CN([C@@H](C)CO)C(=O)c2ccccc2-c2ccccc2CO[C@H]1CN(C)Cc1ccccc1C(F)(F)F	·	28*	3	8	9
Cc1cc(NC(=O)COc2coc(CN3CCN(c4ccccc4)CC3)cc2=O)no1	2	-4	-2	4	-1
C[C@H]1CN([C@@H](C)CO)S(=O)(=O)c2ccc(C#Cc3cccc(F)c3)cc2O[C@@H]1CN(C)S(=O)(=O)c1ccccc1F	·	13	-5	-2	-2
Cc1cc(Br)c(NC(=O)COC(=O)CC2CC3CCC2C3)c(Br)c1 (stereo unspecified)	5	19*	-3	-2	1
Cc1ccc2c(nc3s/c(=C\c4ccc(-c5ccccc5C(=O)O)o4)c(=O)n32)c1C	4	10	-1	0	-1
CC(C)C(=O)NC(c1cccc([N+](=O)[O-])c1)c1ccc2cccnc2c1O (stereo unspecified)	-5	-6	8	1	?
COc1ccc(NC(=O)CSc2nnc(NC(=O)C3CC3)s2)cc1OC	8	1	-1	26*	-2
COc1ccc(CN(C)C[C@H]2Oc3c(NC(=O)c4ccc(-c5nccs5)cc4)cccc3C(=O)N([C@@H](C)CO)C[C@@H]2C)cc1	·	24*	·	5	4
COc1ccccc1-c1ccc2c(c1)O[C@H](CN(C)Cc1ccc3c(c1)OCO3)[C@H](C)CN([C@H](C)CO)S2(=O)=O	·	22*	·	22	6
CC/C(=N/NC(=O)c1ccc(Br)o1)c1ccc(Cl)cc1	-6	·	·	·	·
CC1=C(C(=O)N(C(C)C)C(C)C)CC(CC(=O)NCCN2CCOCC2)C(=O)N1CCCN1CCCC1=O (stereo unspecified)	·	16*	1	4	-1
COc1cc(/C=N/N2CCN(c3ccccc3OC)CC2)ccc1O	1	·	2	·	·
C[C@@H]1CN([C@@H](C)CO)C(=O)Cc2cc(NS(=O)(=O)c3ccc(F)cc3)ccc2O[C@H]1CN(C)CC1CCCCC1	·	16*	·	3	0
COc1ccc(CNC(=S)Nc2cc(OC)ccc2OC)cc1	-2	-2	0	0	5
Nc1c(C(=O)Nc2ccccc2)sc2nc(-c3ccco3)ccc12	-8	·	·	·	·
C[C@H](CO)N1C[C@H](C)[C@@H](CN(C)Cc2ccncc2)Oc2ncc(C#CC3CCCCC3)cc2C1=O	·	-1	·	-4	-2
COc1cccc(OC)c1OCCN1CCCC1	-1	21*	-1	5	-3
Cc1ccc(S(=O)(=O)Nc2ccc3c(c2)C(=O)N([C@H](C)CO)C[C@H](C)[C@@H](CN(C)Cc2ccc(Cl)c(Cl)c2)OCCCC[C@H](C)O3)cc1	·	28*	-8	6	4
COc1ccc(C2=NN(C(C#N)c3ccc(OC)cc3)C(c3ccccc3)C2)cc1 (stereo unspecified)	-1	5	1	0	29*
COc1ccc2nc3cc(Cl)ccc3c(Nc3cc(CN4CCCC4)c(O)c(CN4CCCC4)c3)c2n1	-1	-3	2	5	47*
Cc1ccc(S(=O)(=O)Nc2ccc3c(c2)C(=O)N([C@H](C)CO)C[C@H](C)[C@@H](CN(C)S(=O)(=O)c2ccccc2)OCCCC[C@@H](C)O3)cc1	·	4	4	2	-2

Screening results deposited in PubChem BioAssay by Broad Institute.
